Experiments:
[1] = target: T1, NAD-dependent protein deacetylase sirtuin-1 (Homo sapiens, UniProt Q96EB6); experiment: Inhibition of human recombinant SIRT1 by fluorimetric analysis
T1 sequence (Q96EB6 whole entry): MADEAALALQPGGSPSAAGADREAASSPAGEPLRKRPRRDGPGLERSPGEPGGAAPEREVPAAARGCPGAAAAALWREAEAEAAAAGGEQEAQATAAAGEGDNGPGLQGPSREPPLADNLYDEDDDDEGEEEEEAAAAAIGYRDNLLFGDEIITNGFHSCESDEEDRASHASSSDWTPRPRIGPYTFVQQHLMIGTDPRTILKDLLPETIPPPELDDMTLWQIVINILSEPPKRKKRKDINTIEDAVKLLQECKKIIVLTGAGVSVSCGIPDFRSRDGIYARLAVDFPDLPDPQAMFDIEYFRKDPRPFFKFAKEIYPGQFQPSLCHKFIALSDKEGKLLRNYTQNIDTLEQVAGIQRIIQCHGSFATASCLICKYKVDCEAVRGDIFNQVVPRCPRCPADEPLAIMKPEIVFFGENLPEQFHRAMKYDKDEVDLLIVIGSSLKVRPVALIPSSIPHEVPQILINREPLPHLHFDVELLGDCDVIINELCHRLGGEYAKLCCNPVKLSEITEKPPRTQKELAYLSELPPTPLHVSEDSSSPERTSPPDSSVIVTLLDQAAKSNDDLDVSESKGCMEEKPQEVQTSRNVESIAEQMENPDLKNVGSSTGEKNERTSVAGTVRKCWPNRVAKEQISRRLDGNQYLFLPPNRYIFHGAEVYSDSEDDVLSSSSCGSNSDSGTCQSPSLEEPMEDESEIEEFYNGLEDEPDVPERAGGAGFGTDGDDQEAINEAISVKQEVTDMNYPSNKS
Method in brief: (§1)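 Recombinant human SIRT1 was incubated at 37 °C with Fluor de Lys-SIRT1 substrate, NAD⁺ and a range of sample concentrations. After 60 min the reaction was stopped with Fluor de Lys Developer II containing nicotinamide. Fluorescence (ex 360 nm / em 460 nm) was read 45 min later, and % inhibition was taken relative to control wells.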

Daudi [2] = experiment: Growth inhibition of human Daudi cells after 24 hrs by alamar blue assay; type: functional; conditions: 72 h, in the assay text read “after 72 hrs” for “after 24 hrs”
Method in brief: (§2)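 Cells came from ATCC and were grown with penicillin/streptomycin and FBS: HCT116 in McCoy's 5A, Daudi in RPMI. They were seeded at 5000 cells/well; after 24 h, compounds in medium were added at various concentrations for 72 h at 37 °C, 5% CO₂. AlamarBlue was then added for 3 h, fluorescence read (ex 530 / em 590 nm), and % cell growth calculated.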

HCT-116 [3] = experiment: Growth inhibition of human HCT116 cells at 100 uM after 24 hrs by alamar blue assay; type: functional; conditions: HCT-116, 72 h, in the assay text read “after 72 hrs” for “after 24 hrs”; method in brief: as §2
HCT-116 [4] = experiment: Growth inhibition of human HCT116 cells after 24 hrs by alamar blue assay; type: functional; conditions: HCT-116, 72 h, in the assay text read “after 72 hrs” for “after 24 hrs”; method in brief: as §2
Daudi [5] = experiment: Growth inhibition of human Daudi cells at 100 uM after 24 hrs by alamar blue assay; type: functional; conditions: 72 h, in the assay text read “after 72 hrs” for “after 24 hrs”; method in brief: as §2
[6] = target: T1, NAD-dependent protein deacetylase sirtuin-1; experiment: Inhibition of human recombinant SIRT1 at 300 uM by fluorimetric analysis; method in brief: as §1

IC50 [1] [µM] | GI50 (Daudi [2]) [µM] | GI50 (HCT-116 [4]) [µM] | inhibition (INH) [6] [%] | SMILES | inhibition at 100 µM (HCT-116 [3]) [%] | inhibition at 100 µM (Daudi [5]) [%]
72 | > 100 | > 100 |  | NC(=O)c1ccccc1Nc1cccc(CCO)c1 | 12 | 6
56 | 77 | > 100 |  | NC(=O)c1ccccc1Nc1ccccc1 [ANILINOBENZAMIDE] | 21 | 74
58 | > 100 | > 100 |  | NC(=O)c1ccccc1Nc1cccc(/C=C/C(=O)O)c1 | 0 | 0
52 | 26 | 43 |  | NC(=O)c1ccccc1Nc1cccc(-c2ccccc2)c1 | 126 | 108
58 | 31 | 50 |  | NC(=O)c1ccccc1Nc1cccc(Oc2ccccc2)c1 | 126 | 103
65 |  |  |  | COC(=O)/C=C/c1cccc(Nc2ccccc2C(N)=O)c1 |  | 
 |  |  | 36 | NC(=O)c1ccccc1Nc1ccc(-c2ccccc2)cc1 |  | 
78 |  |  |  | NC(=O)c1ccccc1Sc1ccccc1 |  | 
89 |  |  |  | NC(=O)c1ccccc1Nc1cccc(Sc2ccccc2)c1 |  | 
60 | > 100 | > 100 |  | NC(=O)c1ccccc1Nc1cccc(CO)c1 | 4 | 0
68 |  |  |  | Cc1cccc(Nc2ccccc2C(N)=O)c1 |  | 
